Assay results from ChEMBL document CHEMBL1125826, “Synthesis and biological activity of 5-amino- and 5-hydroxyquinolones, and the overwhelming influence of the remote N1-substituent in determining the structure-activity relationship” (1991).
Converted amounts (≈) assume the structure as drawn.

Key:
Type in all cases: functional
[1] = target: DNA gyrase (Escherichia coli) (UniProt P0AES6+P0AES4); experiment: Minimum inhibitory concentration against Escherichia coli DNA-gyrase in supercoiling assay
[2] = tested on: Enterobacter cloacae; experiment: Antibacterial activity was determined against gram negative organism, Enterobacter cloacae MA2646; conditions: Enterobacter cloacae; read-out: MIC
[3] = tested on: Escherichia coli; experiment: Antibacterial activity was determined against gram negative organism, Escherichia coli vogel; conditions: Escherichia coli; read-out: MIC
Method in brief: (§1)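 MIC (µg/mL) by standard microtitration against a panel of 10 Gram-positive and Gram-negative organisms; values averaged from multiple experiments.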

[4] = tested on: Bacteria; experiment: MIC ratio measured as the mean MICs of gram-negative bacteria
Method in brief: (§2)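 Geometric mean of the microtitration MICs (µg/mL) over the Gram-negative organisms, and separately over the Gram-positive organisms, of the 10-strain panel; individual MICs averaged from multiple experiments.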

[5] = tested on: Bacteria; experiment: MIC ratio measured as the mean MICs of gram-positive bacteria; method in brief: as §2
[6] = tested on: Klebsiella pneumoniae; experiment: Antibacterial activity was determined against gram negative organism, Klebsiella pneumoniae MGH-2; conditions: Klebsiella pneumoniae; read-out: MIC; method in brief: as §1
[7] = tested on: Pseudomonas aeruginosa; experiment: Antibacterial activity was determined against gram negative organism, Pseudomonas aeruginosa UI-18; conditions: Pseudomonas aeruginosa; read-out: MIC; method in brief: as §1
[8] = tested on: Bacteria; experiment: Antibacterial activity was determined against gram negative organism, Providencia rettgeri. M1771; conditions: Bacteria; read-out: MIC; method in brief: as §1
[9] = tested on: Staphylococcus aureus; experiment: Antibacterial activity was determined against gram positive organism, Staphylococcus aureus H228; conditions: Staphylococcus aureus; read-out: MIC; method in brief: as §1
[10] = tested on: Streptococcus pneumoniae; experiment: Antibacterial activity was determined against gram positive organism, Streptococcus pneumoniae SV-1; conditions: Streptococcus pneumoniae; read-out: MIC; method in brief: as §1
[11] = tested on: Enterococcus faecalis; experiment: Antibacterial activity was determined against gram positive organism, Streptococcus faecalis MGH-2; conditions: Enterococcus faecalis; read-out: MIC; method in brief: as §1
[12] = tested on: Staphylococcus aureus; experiment: Antibacterial activity was determined against gram positive organism, Staphylococcus aureus UC76; method in brief: as §1
[13] = tested on: Streptococcus pyogenes; experiment: Antibacterial activity was determined against gram positive organism, Streptococcus pyogenes C203; conditions: Streptococcus pyogenes; read-out: MIC; method in brief: as §1
[14] = Staphylococcus aureus, read-out: MIC

MIC [1] [µg/mL] | MIC [2] [µg/mL] | MIC [3] [µg/mL] | Geometric mean MIC over Gram-negative bacteria (µg/mL) [4] | Geometric mean MIC over Gram-positive bacteria (µg/mL) [5] | MIC [6] [µg/mL] | MIC [7] [µg/mL] | MIC [8] [µg/mL] | MIC [9] [µg/mL] | MIC [10] [µg/mL] | MIC [11] [µg/mL] | MIC [12] [µg/mL] | MIC [13] [µg/mL] | MIC [12, 14] [µg/mL] | Compound
2.5 (≈ 6.92 µM) | 0.4 (≈ 1.11 µM) | 0.1 (≈ 0.277 µM) | 0.6 | 0.15 | 0.4 (≈ 1.11 µM) | 3.1 (≈ 8.58 µM) | 1.6 (≈ 4.43 µM) | 0.2 (≈ 0.553 µM) | 0.2 (≈ 0.553 µM) | 0.2 (≈ 0.553 µM) | 0.1 (≈ 0.277 µM) | 0.1 (≈ 0.277 µM) |  | CCNCC1CCN(c2cc3c(cc2F)c(=O)c(C(=O)O)cn3CC)C1 (stereo not drawn)
7.5 (≈ 19.7 µM) | 0.8 (≈ 2.1 µM) | 0.4 (≈ 1.05 µM) | 1.58 | 4.79 | 0.8 (≈ 2.1 µM) | 12.5 (≈ 32.9 µM) | 3.1 (≈ 8.15 µM) | 1.6 (≈ 4.21 µM) | 12.5 (≈ 32.9 µM) | 6.3 (≈ 16.6 µM) |  | 25 (≈ 65.7 µM) | 0.8 (≈ 2.1 µM) | CCn1cc(C(=O)O)c(=O)c2c(N)c(F)c(N3CC(C)NC(C)C3)c(F)c21 (stereo not drawn)
7.5 (≈ 20.5 µM) | 0.2 (≈ 0.546 µM) | 0.2 (≈ 0.546 µM) | 0.6 | 2.07 | 0.4 (≈ 1.09 µM) | 3.1 (≈ 8.46 µM) | 1.6 (≈ 4.37 µM) | 1.6 (≈ 4.37 µM) | 3.1 (≈ 8.46 µM) | 3.1 (≈ 8.46 µM) |  | 6.3 (≈ 17.2 µM) | 0.4 (≈ 1.09 µM) | CCn1cc(C(=O)O)c(=O)c2c(N)c(F)c(N3CCNC(C)C3)c(F)c21 (stereo not drawn)
2.5 (≈ 7.12 µM) | 0.1 (≈ 0.285 µM) | 0.1 (≈ 0.285 µM) | 0.26 | 1.58 | 0.2 (≈ 0.569 µM) | 1.6 (≈ 4.55 µM) | 0.4 (≈ 1.14 µM) | 1.6 (≈ 4.55 µM) | 1.6 (≈ 4.55 µM) | 3.1 (≈ 8.82 µM) | 0.4 (≈ 1.14 µM) | 3.1 (≈ 8.82 µM) |  | CCn1cc(C(=O)O)c(=O)c2cc(F)c(N3CCNC(C)C3)c(F)c21 (stereo not drawn) [LOMEFLOXACIN]
7.5 (≈ 18.9 µM) | 1.6 (≈ 4.03 µM) | 1.6 (≈ 4.03 µM) | 4.18 | 8.27 | 6.3 (≈ 15.9 µM) | 12.5 (≈ 31.5 µM) | 6.3 (≈ 15.9 µM) | 3.1 (≈ 7.81 µM) | 25 (≈ 63 µM) | 12.5 (≈ 31.5 µM) |  | 25 (≈ 63 µM) | 1.6 (≈ 4.03 µM) | CCn1cc(C(=O)O)c(=O)c2c(N)c(F)c(N3CC(C)NC(C)C3)c(Cl)c21 (stereo not drawn)
0.75 (≈ 1.8 µM) | 0.05 (≈ 0.12 µM) | 0.05 (≈ 0.12 µM) | 0.15 | 0.087 | 0.1 (≈ 0.24 µM) | 1.6 (≈ 3.83 µM) | 0.2 (≈ 0.479 µM) | 0.1 (≈ 0.24 µM) | 0.1 (≈ 0.24 µM) | 0.2 (≈ 0.479 µM) | 0.025 (≈ 0.0599 µM) | 0.1 (≈ 0.24 µM) |  | CC1CN(c2cc3c(cc2F)c(=O)c(C(=O)O)cn3-c2ccc(F)cc2F)CCN1 (stereo not drawn) [TEMAFLOXACIN]
2.5 (≈ 6.32 µM) | 0.4 (≈ 1.01 µM) | 0.4 (≈ 1.01 µM) | 1.38 | 0.2 | 0.8 (≈ 2.02 µM) | 12.5 (≈ 31.6 µM) | 3.1 (≈ 7.84 µM) | 0.4 (≈ 1.01 µM) | 0.2 (≈ 0.506 µM) | 0.4 (≈ 1.01 µM) |  | 0.2 (≈ 0.506 µM) | 0.05 (≈ 0.126 µM) | CCNCC1CCN(c2c(F)c(O)c3c(=O)c(C(=O)O)cn(CC)c3c2F)C1 (stereo not drawn)
3.8 (≈ 9.63 µM) | 0.4 (≈ 1.01 µM) | 0.2 (≈ 0.507 µM) | 1.05 | 0.17 | 1.6 (≈ 4.06 µM) | 6.3 (≈ 16 µM) | 1.6 (≈ 4.06 µM) | 0.2 (≈ 0.507 µM) | 0.2 (≈ 0.507 µM) | 0.2 (≈ 0.507 µM) |  | 0.2 (≈ 0.507 µM) | 0.1 (≈ 0.254 µM) | CCNCC1CCN(c2c(F)c(N)c3c(=O)c(C(=O)O)cn(CC)c3c2F)C1 (stereo not drawn)
7.5 (≈ 19.9 µM) | 1.6 (≈ 4.25 µM) | 0.8 (≈ 2.13 µM) | 4.15 | 0.46 | 3.1 (≈ 8.24 µM) | 25 (≈ 66.4 µM) | 12.5 (≈ 33.2 µM) | 0.8 (≈ 2.13 µM) | 0.4 (≈ 1.06 µM) | 0.8 (≈ 2.13 µM) |  | 0.8 (≈ 2.13 µM) | 0.1 (≈ 0.266 µM) | CCNCC1CCN(c2cc3c(c(N)c2F)c(=O)c(C(=O)O)cn3CC)C1 (stereo not drawn)
2.5 (≈ 6.32 µM) | 0.2 (≈ 0.505 µM) | 0.2 (≈ 0.505 µM) | 0.69 | 0.057 | 0.4 (≈ 1.01 µM) | 12.5 (≈ 31.6 µM) | 0.8 (≈ 2.02 µM) | 0.1 (≈ 0.253 µM) | 0.05 (≈ 0.126 µM) | 0.1 (≈ 0.253 µM) | 0.025 (≈ 0.0632 µM) | 0.05 (≈ 0.126 µM) |  | CCNCC1CCN(c2c(F)cc3c(=O)c(C(=O)O)cn(CC)c3c2Cl)C1 (stereo not drawn)
3.8 (≈ 10.4 µM) | 0.2 (≈ 0.547 µM) | 0.2 (≈ 0.547 µM) | 0.79 | 3.17 | 0.4 (≈ 1.09 µM) | 12.5 (≈ 34.2 µM) | 1.6 (≈ 4.38 µM) | 1.6 (≈ 4.38 µM) | 6.3 (≈ 17.2 µM) | 6.3 (≈ 17.2 µM) | 0.8 (≈ 2.19 µM) | 6.3 (≈ 17.2 µM) |  | CCn1cc(C(=O)O)c(=O)c2cc(F)c(N3CC(C)NC(C)C3)c(F)c21 (stereo not drawn)
